Experimental data gathered from unrelated publications.
Compare with care: the assays were run in different laboratories.
Effect on: binding
PIK3CB: Phosphatidylinositol 4,5-bisphosphate 3-kinase catalytic subunit beta isoform (PIK3CB, Homo sapiens, UniProt P42338)
PIKFYVE: 1-phosphatidylinositol 3-phosphate 5-kinase (PIKFYVE, Homo sapiens, UniProt Q9Y2I7)
mnmE: mnmE (Escherichia coli, UniProt P25522)
UCK2: Uridine-cytidine kinase 2 (UCK2, Homo sapiens, UniProt Q9BZX2)

CCC(=O)N1CCC(C(=O)N(C)CC(=O)N2CCN(c3nc(-c4cnc(N)nc4C(F)F)nc(N4CCOCC4)n3)CC2)CC1  Kd (PIK3CB): 7.7 nM
Cc1cc2nc3c(=O)[nH]c(=O)nc-3n(C[C@H](O)[C@H](O)[C@H](O)COP(=O)(O)OP(=O)(O)OC[C@H]3O[C@@H](n4cnc5c(N)ncnc54)[C@H](O)[C@@H]3O)c2cc1C  Kd (Ubiquitin-associated protein 2 (Homo sapiens, UniProt Q5T6F2); lysate): 45 nM
NC(=O)c1ccc[n+]([C@@H]2O[C@H](COP(=O)([O-])OP(=O)(O)OC[C@H]3O[C@@H](n4cnc5c(N)ncnc54)[C@H](O)[C@@H]3O)[C@@H](O)[C@H]2O)c1  Kd (NAD-dependent histone deacetylase SIR2 (Saccharomyces cerevisiae S288c, UniProt P06700); SPR): 575 nM
COc1ccc2[nH]c(C(=O)O)c(/C=C/C(=O)c3ccncc3)c2c1  Kd (PIKFYVE; competition with immobilised ligand): 46 nM
Nc1nc2c(c(=O)[nH]1)N1CN(c3ccc(C(=O)N[C@@H](CCC(=O)O)C(=O)O)cc3)C[C@H]1CN2  Kd (mnmE; ITC): ~1000 nM
O=c1ccn([C@@H]2O[C@H](CO)[C@@H](O)[C@H]2O)c(=O)[nH]1  Kd (UCK2; fluorescence): 5.8 nM
Nc1nc(=O)c2c([nH]1)NC[C@@H](CNc1ccc(C(=O)N[C@@H](CCC(=O)O)C(=O)O)cc1)N2C=O  Kd (mnmE; ITC; pH 7.5): 200 nM
Cc1[nH]c2ccc(OC(C)C)cc2c1/C=C/C(=O)c1ccncc1  Kd (PIKFYVE; competition with immobilised ligand): 51 nM
O=C(O)c1cccc(Nc2cc(N3CCCCCC3)c3noc4c3c2C(=O)c2ccccc2-4)c1  Kd (Urokinase plasminogen activator surface receptor (Homo sapiens, UniProt Q03405)): 190 nM
[N-]=[N+]=N[C@@H]1[C@H](O)[C@@H](CO)O[C@H]1n1ccc(N)nc1=O  Kd (UCK2; fluorescence): 17.8 nM
COc1ccc2[nH]c(C)c(/C=C/C(=O)c3ccncc3)c2c1  Kd (PIKFYVE; competition with immobilised ligand): 6.9 nM
COc1cc(Nc2ncc3c(n2)-c2ccc(Cl)cc2C(c2c(F)cccc2OC)=NC3)ccc1C(=O)O  Kd (Interleukin-1 receptor-associated kinase 3 (IRAK3, Homo sapiens, UniProt Q9Y616); lysate): 2200 nM
C=CC(=O)N1CCC(C(=O)NCC(=O)N2CCN(c3nc(-c4cnc(N)nc4C(F)F)nc(N4CCOCC4)n3)CC2)CC1  Kd (PIK3CB): 0.85 nM
COc1ccc(Nc2nnc(-c3ccc(C(=O)NO)cc3)o2)cc1  Kd (Glycogen synthase kinase-3 beta (GSK3B, Homo sapiens, UniProt P49841); SPR): 1000 nM
Cc1cnc(-c2ccc(-c3ccc(NC(=O)Nc4c(F)cc(F)cc4F)cc3F)c3c2C(=O)NC3)[nH]1  Kd (Dual specificity mitogen-activated protein kinase kinase 1 (MAP2K1, Homo sapiens, UniProt Q02750); competition with immobilised ligand): 23 nM
